A selection: hits, their analogues and other compounds. The true share with any hit is near 1.3%.
Rpn11 block – blocks the human proteasome subunit Rpn11; O00487; human 26S proteasome, Ub4-pepOG fluorescence polarization; 20S core pre-blocked with epoxomicin; inhibition, % at 20 µM; 0.59% of 360,000 active; AID 588493;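 active = inhibition at 20 µM, scaled to each plate's controls, above about 33%, limit read from the data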
Xi reactivation – reactivates the inactive X chromosome in mouse fibroblasts. activation, % at 7.58 µM. 0.055% of 360,000 active. XiGFP mouse fibroblasts, % GFP-positive cells imaging, 3 d; cells co-treated with 5-aza-dC sensitizer; scaled so ellipticine positive control = 100%. AID 743238;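 active = mean normalized replicate activation at least 10% and every replicate at or above 10%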;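 note: 0% = median of on-plate neutral control wells and 100% = ellipticine 6 µM median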
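Material: XiGFP fibroblasts, SV40-immortalized; Buffer or medium: DMEM containing 5-aza-dC; Compound dosing: single point; Times: 3 days compound exposure.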
CSN inh – blocks human CSN-mediated cullin deneddylation. Purified CSN, SCF-Nedd8-OG deneddylation, fluorescence polarization. AID 651999. inhibition, % at 12.5 µM. 0.38% of 360,000 active. Q92905;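 active = pattern-corrected inhibition above about 35%, with an unprinted fluorescence ratio check between 0.5 and 1.5, limit read from the data, passing the limit was not always enough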;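 note: 0% = enzyme with substrate and 100% = substrate without enzyme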
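Assay system: Purified human Csn5 enzyme expressed in HEK293T cells | Amount: Enzyme 0.24 nM | Measured by: Fluorescence polarization readout | Medium: Tris/NaCl/DTT buffer, pH 7.5 | Compound dosing: One concentration, 12.5 µM, 0.25% DMSO | Times: 90 min incubation of compound, enzyme and substrate at room temperature | Control set: no-enzyme wells high, enzyme-with-substrate wells low | Read-out: % inhibition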
HNF4A DNA FP – change in binding of human HNF4 alpha to DNA | AID 1224865 | HNF4a-FITC DNA binding, fluorescence polarization, 1 h | activity change, % at 10 µM | P41235 | 0.3% of 360,000 active; in the data active = activity change above about 30%, passing the limit was not always enough
Target sequence (P41235 whole entry, looked up): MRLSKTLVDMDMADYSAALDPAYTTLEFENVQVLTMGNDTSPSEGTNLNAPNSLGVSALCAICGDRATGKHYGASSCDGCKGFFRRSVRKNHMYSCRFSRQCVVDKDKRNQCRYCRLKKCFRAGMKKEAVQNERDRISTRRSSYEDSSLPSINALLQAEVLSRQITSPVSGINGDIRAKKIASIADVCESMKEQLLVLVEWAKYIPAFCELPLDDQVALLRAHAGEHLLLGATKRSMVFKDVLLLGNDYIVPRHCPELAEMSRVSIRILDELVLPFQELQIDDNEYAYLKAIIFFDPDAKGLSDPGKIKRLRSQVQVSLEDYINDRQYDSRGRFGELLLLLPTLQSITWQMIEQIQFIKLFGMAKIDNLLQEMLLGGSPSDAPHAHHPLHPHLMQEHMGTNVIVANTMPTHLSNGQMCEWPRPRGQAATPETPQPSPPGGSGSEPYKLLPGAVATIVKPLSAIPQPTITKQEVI
aDG glyco act – alpha-DG glycosylation activation. Pro5-aDG cells, alpha-DG glycosylation AlphaScreen (IIH6); 0% Pro5, 100% B10-LARGE cell signal. activation, % at 10 µM. 0.22% of 360,000 active. AID 624168;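 active = activation of at least 8% versus controls, or a plate z-score of at least 8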;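 note: Pro5 are CHO cells carrying HIG-tagged alpha-DG that lacks glycosylation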
TPT1 inh – C. albicans TPT1 enzyme inhibition | recombinant caTPT1, FP RNA substrate dephosphorylation | inhibition, % at 5 µM | 0.81% of 300,000 active | AID 1962;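 active = inhibition above the mean of all tested compounds plus 3 SD, set per screening campaign, cut at about 24% in these data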;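 note: plate controls were DMSO alone for no effect and ferristatin control at 100 nM for full effect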
caTPT1 confirm – TPT1 (C. albicans) inhibition, confirmation; shares compounds with TPT1 inh; recombinant caTPT1, fluorescence polarization, RNase T1 coupled; inhibition, % at 5 µM; 74% of 2,400 active;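 active = inhibition above the primary screen limit, the mean inhibition of all tested compounds plus 3 SD, cut at about 25% in these data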
RNase T1 inh – counter-screen for TPT1 inhibitors: inhibitors of Aspergillus oryzae RNase T1; shares compounds with TPT1 inh; inhibition, % at 5 µM; 83% of 2,400 active; RNase T1 cleavage, fluorescence polarization, 1536-well;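 active = inhibition above the solvent-only control well mean plus 3 SD, limit set per screening run, cut at about 23% in these data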;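 note: plate controls were DMSO wells with enzyme for no effect and wells without RNase T1 for full effect; inhibitors block cleavage so intact labeled substrate keeps polarization high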
Target sequence (P00651 whole entry, looked up): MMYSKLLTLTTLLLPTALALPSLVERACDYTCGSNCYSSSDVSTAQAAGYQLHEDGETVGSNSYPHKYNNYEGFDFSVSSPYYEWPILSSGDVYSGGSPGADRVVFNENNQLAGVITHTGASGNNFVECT
* hit, by the source's call.

Screening CCOC(=O)c1c(/N=C/N(C)C)sc(/C=N/Nc2ccccc2)c1-c1ccc(Cl)cc1 returned Rpn11 block 42.9*, Xi reactivation 0.3, CSN inh 4.9, HNF4A DNA FP 26.4, aDG glyco act -0.2, TPT1 inh 40.2*, caTPT1 confirm 29.2* and RNase T1 inh 43.3*.
For COC(=O)CC/C(O)=C1\C(=O)CC(C)(C)CC1=NCc1nc2ccccc2[nH]1 the results were Rpn11 block -1.6, Xi reactivation 0.1, CSN inh -3.8, HNF4A DNA FP 0.7, aDG glyco act 0.3, TPT1 inh 33.7*, caTPT1 confirm 13.0 and RNase T1 inh 18.4.
Screening CC(=O)NC1=NC(=O)/C(=C/c2cn(C(C)=O)nc2-c2ccccc2)S1 returned Rpn11 block 39.7, Xi reactivation 0.0, CSN inh 10.8, HNF4A DNA FP 16.2, aDG glyco act -0.2, TPT1 inh 31.2*, caTPT1 confirm 35.1* and RNase T1 inh 46.9*.
For CC(=O)c1ccc(Nc2ccc([N+](=O)[O-])c3nonc23)cc1 the results were Rpn11 block 25.9, Xi reactivation -0.1, CSN inh 9.3, HNF4A DNA FP 13.1, aDG glyco act 0.3, TPT1 inh 29.5*, caTPT1 confirm 36.6* and RNase T1 inh 52.3*.
CNc1snc(C)c1C(=O)OCC(=O)Nc1ccc(C)cc1F was read as Rpn11 block -4.0, Xi reactivation 0.1, CSN inh -0.6, HNF4A DNA FP 1.8 and aDG glyco act 1.5.
For O=C(O)C[C@H]1C[C@@H]2c3cc(NC(=O)C4CCOCC4)ccc3O[C@@H]2[C@H](CO)O1 the results were Xi reactivation -0.1.
`Cn1cc(-c2ccccc2C(N)=O)c(=O)c2cc(Cl)ccc21` gave Rpn11 block 2.5, Xi reactivation 0.3, CSN inh -5.2, HNF4A DNA FP -6.2, aDG glyco act -0.3 and TPT1 inh 1.9.
Screening CN(C)c1ccc(/C=C2\C(=N)N3C(=NC2=O)Sc2cc(S(C)(=O)=O)ccc23)cc1 returned TPT1 inh 122.0*, caTPT1 confirm 87.9* and RNase T1 inh 86.0*.
For N#CC1CC(c2ccc([N+](=O)[O-])cc2)=NN1c1ccc([N+](=O)[O-])cc1 (stereo unspecified) the results were Xi reactivation 0.4, CSN inh 23.2, HNF4A DNA FP 87.0, aDG glyco act 0.2, TPT1 inh 73.0*, caTPT1 confirm 91.0* and RNase T1 inh 97.3*.
COc1ccc(NC(=S)NCCC2=CCCCC2)cc1OC was read as Rpn11 block -5.1, Xi reactivation 0.0, CSN inh 1.3, HNF4A DNA FP -5.8, aDG glyco act 0.1 and TPT1 inh -1.1.
For CCN(CC)c1ccc(/C=C(\C#N)C(=O)NCc2ccco2)cc1 the results were Xi reactivation 0.3, TPT1 inh 110.0*, caTPT1 confirm 103.7* and RNase T1 inh 113.5*.
`CCC(C)N1CCNCC1` (stereo unspecified) gave Rpn11 block 3.2, Xi reactivation 0.0, CSN inh -1.8, HNF4A DNA FP -4.4, aDG glyco act -0.5, TPT1 inh 33.2*, caTPT1 confirm -1.3 and RNase T1 inh 4.4.
For COc1ccc(/C=C/C(=O)C2C(=O)C=C(C)OC2=O)cc1O (stereo unspecified) the results were Rpn11 block -1.6, Xi reactivation 0.1, CSN inh 3.5, HNF4A DNA FP 0.0, aDG glyco act 0.3, TPT1 inh 25.4*, caTPT1 confirm 18.2 and RNase T1 inh 30.2*.
Cc1ccc(S(=O)(=O)N2CC[C@@H]3[C@@H](CO)Nc4ccc(-c5ccc(C#N)cc5)cc4[C@@H]32)cc1 was read as Xi reactivation 0.2.
CC(C)CC1=NN2C(=N)/C(=C\c3coc4ccccc4c3=O)C(=O)N=C2S1 was read as Xi reactivation 0.1, CSN inh -69.8, HNF4A DNA FP 26.9 and aDG glyco act -0.5.
`CC(=O)c1cc(NC(=O)c2ccc(Cl)cc2)c(=O)oc1/C=C/N(C)C` gave CSN inh 55.3*, HNF4A DNA FP 120.8*, aDG glyco act -0.1, TPT1 inh 132.2*, caTPT1 confirm 107.7* and RNase T1 inh 110.4*.
Screening CN1/C(=C/C2CC(=O)N(c3ccc([N+](=O)[O-])cc3)C2=O)C(C)(C)c2ccccc21 (stereo unspecified) returned Rpn11 block 13.5, CSN inh 5.4, HNF4A DNA FP 0.9, aDG glyco act 0.0, TPT1 inh 24.8*, caTPT1 confirm 13.7 and RNase T1 inh 19.9.
Screening COc1ccc2c3c(n(C)c2c1)[C@H](CO)N(C(=O)CC1CC1)CC31CN(C(=O)CC2CC2)C1 returned Xi reactivation 0.2.
For CC(C)NC(=O)Nc1ccc2c(c1)C(=O)N(C)C[C@H](C)[C@H](CN(C)S(C)(=O)=O)O2 the results were Xi reactivation 0.3.
COc1ccc2c3c(n(C)c2c1)[C@H](CO)N(C(=O)c1cnccn1)CC31CN(C(=O)c2cnccn2)C1 was read as Xi reactivation 0.2.
`CC1C(=O)CC(c2ccccc2)NC1c1ccccc1` (stereo unspecified) gave Rpn11 block 0.6, CSN inh 2.0, HNF4A DNA FP 1.0, aDG glyco act 0.2 and TPT1 inh 5.7.
For C[n+]1cc(C(=O)N2CCCCC2)ccc1/C=C/c1c[nH]c2ccccc12 the results were Xi reactivation 0.1, CSN inh 148.9, HNF4A DNA FP 146.6, aDG glyco act 0.1, TPT1 inh 132.2*, caTPT1 confirm 108.7* and RNase T1 inh 108.6*.
CC=Cc1ccc2n(c1=O)C[C@H]1[C@H](CO)[C@@H](C(=O)NC3CCC3)[C@@H]2N1Cc1ccncc1 (mixture of isomers) was read as Xi reactivation -0.1.
`CCc1ccccc1NC(=S)NCCSc1ccc(Cl)cc1` gave Rpn11 block 4.4, Xi reactivation 0.0, CSN inh -0.8, HNF4A DNA FP -3.6, aDG glyco act 1.0, TPT1 inh active, caTPT1 confirm -0.8 and RNase T1 inh 3.6.
Screening CCCc1[nH]nc2c1C(c1ccc(OCCN3CCOCC3)c(OC)c1)C(C#N)=C(N)O2 (stereo unspecified) returned Rpn11 block 7.7, CSN inh -1.4, HNF4A DNA FP 1.6, aDG glyco act 0.3 and TPT1 inh -4.8.

Assay outcomes from PubChem.
